Reference: ChEMBL document CHEMBL1240469, “In vitro and in vivo studies on stilbene analogs as potential treatment agents for colon cancer” (Eur J Med Chem, 2010)
Calls of active or inactive are those of the source. The rule behind the calls is not given here.

How the values were obtained:
Serum = test: Drug level in SCID mouse serum at 10 mg/kg, ip by GC-MS analysis; type: ADME, organism-based; parameters: dose 10 mg/kg, route intraperitoneal; conditions: in vivo
How it was run: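 Blood taken at autopsy from xenografted SCID mice after 3 weeks of daily i.p. dosing at 10 mg/kg. Serum (50 μL) was incubated with 1 M sodium acetate pH 5 for 60 min at 37 °C, extracted 3× with ethyl acetate, dried and redissolved. Analysed by GC-MS on a DB-5 column, with quantification against external-standard calibration curves at m/z 255, 298 or 270. Values given as mean ± std.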

Caco-2 = test: Cytotoxicity against human Caco-2 cells after 3 days by [3H]thymidine incorporation assay; type: functional, cell-based
How it was run: (§1)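 Cells kept in DMEM with 10% FBS at 37 °C, 5% CO2, then plated at 20,000 cells/well. Exposed to a range of concentrations for 3 days at 37 °C, final DMSO 0.1% or less, with DMSO controls. IC50 reported.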

HT-29 [1] = test: Cytotoxicity against human HT-29 cells after 3 days by [3H]thymidine incorporation assay; type: functional, cell-based; how it was run: as §1
HT-29 [2] = test: Antitumor activity against human HT-29 cells xenografted in SCID mouse assessed as reduction tumor volume at 10 mg/kg, ip qd for 3 weeks (reference value: 1087 +/- 138.9 mm'3); type: functional; conditions: route intraperitoneal
HT-29 [3] = test: Antitumor activity against human HT-29 cells xenografted in SCID mouse assessed as reduction tumor weight at 10 mg/kg, ip qd for 3 weeks (reference value: 0.72 +/- 0.1 g); type: functional; conditions: route intraperitoneal
Mus musculus = test: Toxicity in SCID mouse assessed as effect on body weight at 10 mg/kg, ip qd for 3 weeks (reference value: 20.4 +/- 0.4 g); type: organism-based; parameters: dose 10 mg/kg, route intraperitoneal; conditions: in vivo, 504 h
HT-29 [4] = test: Reduction of proliferating cell nuclear antigen level in human HT-29 cells by immunohistochemistry analysis; type: functional, cell-based
How it was run: (§2)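 Paraffin sections of xenograft tumors, 4 μm thick, incubated overnight with anti-PCNA (1:1000) or anti-p27 (1:50), then biotinylated secondary, avidin-biotin peroxidase and diaminobenzidine, with hematoxylin counterstain. Five random fields per slide were imaged at 400×. PCNA was reported as labeling index (positive cells/total ×100, averaged per tumor); p27 as integrated optical density averaged per tumor and per group; ± SE.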

HT-29 [5] = test: Up-regulation of p27 expression level in human HT-29 cells by immunohistochemistry analysis; type: functional, cell-based; how it was run: as §2
HT-29 [6] = test: Induction of apoptosis in human HT-29 cells assessed as caspase3 activity; type: functional, cell-based
HT-29 [7] = test: Reduction of proliferating cell nuclear antigen level in human HT-29 cells by Western blotting; type: functional, cell-based
How it was run: (§3)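 Xenograft tumors from treated SCID mice were homogenized in lysis buffer and pooled by group. Primary antibodies (PCNA or p27) were applied overnight at 4 °C, followed by HRP secondary for 1 h. Bands detected by chemiluminescence, with β-actin as loading control.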

HT-29 [8] = test: Up-regulation of p27 expression level in human HT-29 cells by Western blotting; type: functional, cell-based; how it was run: as §3
HT-29 [9] = test: Induction of apoptosis in human HT-29 cells assessed as PARP cleavage; type: functional, cell-based

Row | Compound | Drug uptake (Serum) | IC50 (Caco-2) | IC50 (HT-29 [1]) | other results
1 | COc1cc(/C=C\c2ccc(N)cc2)cc(OC)c1 | 109.1 ng/mL | – | – | –
2 | COc1cc(/C=C/c2ccc(S)cc2)cc(OC)c1 | – | > 10 µM | > 10 µM | –
3 | COC(=O)c1ccc(/C=C\c2cc(OC)cc(OC)c2)cc1 | 18.8 ng/mL | – | – | –
4 | COc1cc(/C=C/c2ccc(OC3OC(CO)C(O)C(O)C3O)cc2)cc(OC)c1 (stereo not drawn) | – | > 10 µM | > 10 µM | –
5 | COc1cc(/C=C/c2ccc(F)cc2)cc(OC)c1 | – | > 10 µM | > 10 µM | –
6 | COc1ccc(/C=C\c2cc(O)cc(O)c2)cc1 | – | > 30 µM | > 30 µM | –
7 | COc1cc(/C=C/c2ccc(N)cc2)cc(OC)c1 | 99 ng/mL | – | – | –
8 | COc1cc(/C=C\c2ccc(F)cc2)cc(OC)c1 | – | > 10 µM | > 10 µM | –
9 | COC(=O)c1ccc(/C=C/c2cc(OC)cc(OC)c2)cc1 | 54.6 ng/mL | – | – | –
10 | COc1cc(O)cc(/C=C/c2ccc(O)cc2)c1 | – | 19.2 µM | 33.5 µM | –
11 | COc1ccc(/C=C\c2cc(OC)cc(OC)c2)cc1 [8Z-3,4',5-TRIMETHOXYSTILBENE] | 15.5 ng/mL | 0.08 µM | 0.04 µM | Activity (HT-29 [2]): 1023.6 mm3; Activity (HT-29 [3]): 0.61 g; Activity (Mus musculus): 19.8 g
12 | COc1cc(/C=C/c2ccc(O)cc2)cc(OC)c1 [PTEROSTILBENE] | – | 14.5 µM | 23.8 µM | –
13 | COc1ccc(/C=C/c2cc(O)cc(O)c2)cc1 [RESVERATROL 4'-METHYL ETHER] | – | > 30 µM | 24.5 µM | –
14 | COc1ccc(/C=C/c2cc(OC)cc(OC)c2)cc1 [TRISMETHOXYRESVERATROL] | 69.9 ng/mL | 12 µM | 16.1 µM | Activity (HT-29 [4]): Active; Activity (HT-29 [2]): 590.3 mm3; Activity (HT-29 [5]): Active; Activity (HT-29 [6]): inactive; Activity (HT-29 [3]): 0.57 g; Activity (HT-29 [7]): Active; Activity (HT-29 [8]): Active; Activity (Mus musculus): 19.5 g; Activity (HT-29 [9]): inactive
